Converted amounts (≈) assume the structure as drawn.
Experiments:
Escherichia coli [1] = assay: Evaluated for the minimum inhibitory concentration (MIC) which inhibits the growth of Escherichia coli ATCC 25922 (gram-negative); assay type: functional
Summary of the method: (§1)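 Agar dilution on trypticase soy agar plates holding sample or standard at 0 to 200 μg/mL agar. Solutions were made and diluted in Me₂SO or water. Each plate was inoculated twice with every organism using a Steers replicator and incubated 18 h at 37 °C. MIC was taken as the lowest level that inhibited growth.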

Staphylococcus aureus [2] = assay: Evaluated for the minimum inhibitory concentration (MIC) which inhibits the growth of Staphylococcus aureus ATCC 25923 (gram-positive); assay type: functional; summary of the method: as §1
Enterobacter cloacae [3] = assay: Evaluated for the minimum inhibitory concentration (MIC) which inhibits the growth of Enterobacter cloacae ATCC 13047 (gram-negative); assay type: functional; summary of the method: as §1
Proteus vulgaris [4] = assay: Evaluated for the minimum inhibitory concentration (MIC) which inhibits the growth of Proteus vulgaris ATCC 6380 (gram-negative); assay type: functional; summary of the method: as §1
Klebsiella pneumoniae [5] = assay: Evaluated for the minimum inhibitory concentration (MIC) which inhibits the growth of Klebsiella pneumoniae ATCC 27736 (gram-negative); assay type: functional; summary of the method: as §1
Proteus mirabilis [6] = assay: Evaluated for the minimum inhibitory concentration (MIC) which inhibits the growth of Proteus mirabilis MIT B-52 (gram-negative); assay type: functional; summary of the method: as §1
Micrococcus luteus [7] = assay: Evaluated for the minimum inhibitory concentration (MIC) which inhibits the growth of Sarcina lutea ATCC 9341 (gram-positive); assay type: functional; summary of the method: as §1
Shigella sonnei [8] = assay: Evaluated for the minimum inhibitory concentration (MIC) which inhibits the growth of Shigella sonnei ATCC 11060 (gram-negative); assay type: functional; summary of the method: as §1
[9] = tested on: Staphylococcus epidermidis; assay: Evaluated for the minimum inhibitory concentration (MIC) which inhibits the growth of Staphylococcus epidermidis ATCC 14990 (gram-positive); assay type: functional; summary of the method: as §1
Bacillus subtilis [10] = assay: Evaluated for the minimum inhibitory concentration (MIC) which inhibits the growth of Bacillus subtilis ATCC 6051 (gram-positive); assay type: functional; summary of the method: as §1
Streptococcus pyogenes [11] = assay: Evaluated for the minimum inhibitory concentration (MIC) which inhibits the growth of Streptococcus pyogenes ATCC 10389 (gram-positive); assay type: functional; summary of the method: as §1
Salmonella typhimurium [12] = assay: Evaluated for the minimum inhibitory concentration (MIC) which inhibits the growth of Salmonella Typhimurium ATCC 13311 (gram-negative); assay type: functional, Salmonella enterica subsp. enterica serovar Typhimurium; conditions: Salmonella enterica; summary of the method: as §1
Serratia marcescens [13] = assay: Evaluated for the minimum inhibitory concentration (MIC) which inhibits the growth of Serratia marcescens MIT B-43 (gram-negative); assay type: functional; summary of the method: as §1
Pseudomonas aeruginosa [14] = assay: Evaluated for the minimum inhibitory concentration (MIC) which inhibits the growth of Pseudomonas aeruginosa ATCC 9721 (gram-negative); assay type: functional; summary of the method: as §1
Pseudomonas aeruginosa [15] = assay: Evaluated for the minimum inhibitory concentration (MIC) which inhibits the growth of Pseudomonas aeruginosa ATCC 9721.; assay type: functional; summary of the method: as §1
Enterobacter cloacae [16] = assay: Evaluated for the minimum inhibitory concentration (MIC) which inhibits the growth of Enterobacter cloacae ATCC 13047; assay type: functional; summary of the method: as §1
Serratia marcescens [17] = assay: Evaluated for the minimum inhibitory concentration (MIC) which inhibits the growth of Serratia marcescens MIT B-43; assay type: functional; summary of the method: as §1
Shigella sonnei [18] = assay: Evaluated for the minimum inhibitory concentration (MIC) which inhibits the growth of Shigella sonnei ATCC 11060; assay type: functional; summary of the method: as §1
[19] = tested on: Staphylococcus epidermidis; assay: Evaluated for the minimum inhibitory concentration (MIC) which inhibits the growth of Staphylococcus epidermidis ATCC 14990; assay type: functional; summary of the method: as §1
Escherichia coli [20] = assay: Evaluated for the minimum inhibitory concentration (MIC) which inhibits the growth of Escherichia coli ATCC 25922; assay type: functional; summary of the method: as §1
Proteus vulgaris [21] = assay: Evaluated for the minimum inhibitory concentration (MIC) which inhibits the growth of Proteus vulgaris ATCC 6380; assay type: functional; summary of the method: as §1
Salmonella typhimurium [22] = assay: Evaluated for the minimum inhibitory concentration (MIC) which inhibits the growth of; assay type: functional, salmonella typhimurium a; conditions: Salmonella enterica; summary of the method: as §1
Proteus mirabilis [23] = assay: Evaluated for the minimum inhibitory concentration (MIC) which inhibits the growth of Proteus mirabilis MIT B-52; assay type: functional; summary of the method: as §1
Micrococcus luteus [24] = assay: Evaluated for the minimum inhibitory concentration (MIC) which inhibits the growth of Sarcina lutea ATCC 9341; assay type: functional; summary of the method: as §1
Streptococcus pyogenes [25] = assay: Evaluated for the minimum inhibitory concentration (MIC) which inhibits the growth of Streptococcus pyogenes ATCC 10389; assay type: functional; summary of the method: as §1
Bacillus subtilis [26] = assay: Evaluated for the minimum inhibitory concentration (MIC) which inhibits the growth of Bacillus subtilis ATCC 6051; assay type: functional; summary of the method: as §1
Staphylococcus aureus [27] = assay: Evaluated for the minimum inhibitory concentration (MIC) which inhibits the growth of Staphylococcus aureus ATCC 25923; assay type: functional; summary of the method: as §1
Klebsiella pneumoniae [28] = assay: Evaluated for the minimum inhibitory concentration (MIC) which inhibits the growth of Klebsiella pneumoniae ATCC 27736; assay type: functional; summary of the method: as §1

Which results are given for CC1(C)SC2CC(=O)N2C1O (stereo not drawn)?
MIC (Escherichia coli [1]): > 100 µg/mL; MIC (Staphylococcus aureus [2]): > 100 µg/mL; MIC (Enterobacter cloacae [3]): > 100 µg/mL; MIC (Proteus vulgaris [4]): > 100 µg/mL; MIC (Klebsiella pneumoniae [5]): > 100 µg/mL; MIC (Proteus mirabilis [6]): > 100 µg/mL; MIC (Micrococcus luteus [7]): > 100 µg/mL; MIC (Shigella sonnei [8]): > 100 µg/mL; MIC [9]: > 100 µg/mL; MIC (Bacillus subtilis [10]): 25 µg/mL (≈ 144 µM); MIC (Streptococcus pyogenes [11]): > 100 µg/mL; MIC (Salmonella typhimurium [12]): > 100 µg/mL; MIC (Serratia marcescens [13]): > 100 µg/mL; MIC (Pseudomonas aeruginosa [14]): > 100 µg/mL

With CC(C)(CO)SC1CC(=O)N1 (stereo not drawn) as the compound, how does the MIC (Pseudomonas aeruginosa [15]) read?
The MIC was greater than 100 µg/mL.

And the MIC (Enterobacter cloacae [16])?
The MIC was greater than 100 µg/mL.

And the MIC (Serratia marcescens [17])?
Its MIC is greater than 100 µg/mL.

What about the MIC (Shigella sonnei [18]) of the same compound?
Its MIC is greater than 100 µg/mL.

What about the MIC [19] of the same compound?
The MIC was greater than 100 µg/mL.

And the MIC (Escherichia coli [20])?
The MIC was greater than 100 µg/mL.

What about the MIC (Proteus vulgaris [21]) of the same compound?
Its MIC is greater than 100 µg/mL.

And the MIC (Salmonella typhimurium [22])?
Its MIC is greater than 100 µg/mL.

What about the MIC (Proteus mirabilis [23]) of the same compound?
The MIC was greater than 100 µg/mL.

What about the MIC (Micrococcus luteus [24]) of the same compound?
The MIC was greater than 100 µg/mL.

And the MIC (Streptococcus pyogenes [25])?
The MIC was greater than 100 µg/mL.

What about the MIC (Bacillus subtilis [26]) of the same compound?
The MIC was 100 µg/mL (≈ 571 µM).

And the MIC (Staphylococcus aureus [27])?
Its MIC is greater than 100 µg/mL.

And the MIC (Klebsiella pneumoniae [28])?
Its MIC is greater than 100 µg/mL.

Reference: ChEMBL document CHEMBL1121479, “Simple beta-lactam compounds derived from 6-aminopenicillanic acid” (1980)
